Key:
[1] = biological target: Xanthine dehydrogenase/oxidase (Bos taurus, UniProt P80457); experiment: Inhibition of bovine milk xanthine oxidase assessed as hypoxanthine-stimulated ROS generation by measuring H2O2 production at 25 to 50 uM by fluorescence assay; details: cattle
[2] = biological target: T1, NADPH oxidase 2 (Homo sapiens, UniProt P04839); experiment: Inhibition of full length human NOX2 transfected in COS 22 cells assessed as inhibition of Phorbol 12-myristate 13-acetate-stimulated ROS generation by chemiluminescence assay; format: cell-based
T1 sequence (P04839 whole entry): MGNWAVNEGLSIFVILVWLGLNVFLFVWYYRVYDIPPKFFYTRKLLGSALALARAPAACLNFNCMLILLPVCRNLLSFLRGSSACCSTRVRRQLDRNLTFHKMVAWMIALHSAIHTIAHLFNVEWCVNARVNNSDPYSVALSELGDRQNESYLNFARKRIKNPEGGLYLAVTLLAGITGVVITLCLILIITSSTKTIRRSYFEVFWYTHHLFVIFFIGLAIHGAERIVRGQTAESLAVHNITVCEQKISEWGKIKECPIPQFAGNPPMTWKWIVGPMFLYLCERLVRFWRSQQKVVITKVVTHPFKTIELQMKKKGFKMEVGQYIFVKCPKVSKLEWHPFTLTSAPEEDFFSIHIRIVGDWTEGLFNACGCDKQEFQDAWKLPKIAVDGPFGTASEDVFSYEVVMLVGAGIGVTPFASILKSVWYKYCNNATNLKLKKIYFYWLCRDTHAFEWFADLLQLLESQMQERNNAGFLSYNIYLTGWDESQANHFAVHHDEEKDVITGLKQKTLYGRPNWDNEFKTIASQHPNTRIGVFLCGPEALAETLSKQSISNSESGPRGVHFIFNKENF
How it was run: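 COS-Nox2 (COS-7 stably expressing human p22phox, Nox2, p47phox, p67phox) plated in OPTIMEM at 2.5 x 10³ cells/well; 10 min at 37 °C in PBS with L-012, then stimulated with 5 µM PMA; luminescence followed over time; superoxide specificity checked with SOD 150 U/mL. IC50 by three-parameter non-linear fit, Hill slope 1, top/bottom fixed 100/0.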

[3] = biological target: T1, NADPH oxidase 2; experiment: Inhibition of full length human NOX2 transfected in COS 22 cells assessed as inhibition of Phorbol 12-myristate 13-acetate-stimulated ROS generation by measuring H2O2 production by fluorescence assay in presence of superoxide dismutase; format: cell-based
How it was run: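 Intact COS-Nox2 cells in Hepes pH 7.4 buffer with 0.1 mM Amplex Red, 0.32 U/ml HRP and 150 U/mL SOD, drug 15 min at 37 °C; started with 5 µM PMA; fluorescence monitored 1 h at 37 °C; rate as RFU/min minus unstimulated cells; % of vehicle control.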

[4] = biological target: T2, NADPH oxidase 5 (Homo sapiens, UniProt Q96PH1); experiment: Inhibition of full length human NOX5 transfected in HEK cells assessed as inhibition of ionomycin-stimulated ROS generation by chemiluminescence assay; format: cell-based, HEK293
T2 sequence (Q96PH1 whole entry): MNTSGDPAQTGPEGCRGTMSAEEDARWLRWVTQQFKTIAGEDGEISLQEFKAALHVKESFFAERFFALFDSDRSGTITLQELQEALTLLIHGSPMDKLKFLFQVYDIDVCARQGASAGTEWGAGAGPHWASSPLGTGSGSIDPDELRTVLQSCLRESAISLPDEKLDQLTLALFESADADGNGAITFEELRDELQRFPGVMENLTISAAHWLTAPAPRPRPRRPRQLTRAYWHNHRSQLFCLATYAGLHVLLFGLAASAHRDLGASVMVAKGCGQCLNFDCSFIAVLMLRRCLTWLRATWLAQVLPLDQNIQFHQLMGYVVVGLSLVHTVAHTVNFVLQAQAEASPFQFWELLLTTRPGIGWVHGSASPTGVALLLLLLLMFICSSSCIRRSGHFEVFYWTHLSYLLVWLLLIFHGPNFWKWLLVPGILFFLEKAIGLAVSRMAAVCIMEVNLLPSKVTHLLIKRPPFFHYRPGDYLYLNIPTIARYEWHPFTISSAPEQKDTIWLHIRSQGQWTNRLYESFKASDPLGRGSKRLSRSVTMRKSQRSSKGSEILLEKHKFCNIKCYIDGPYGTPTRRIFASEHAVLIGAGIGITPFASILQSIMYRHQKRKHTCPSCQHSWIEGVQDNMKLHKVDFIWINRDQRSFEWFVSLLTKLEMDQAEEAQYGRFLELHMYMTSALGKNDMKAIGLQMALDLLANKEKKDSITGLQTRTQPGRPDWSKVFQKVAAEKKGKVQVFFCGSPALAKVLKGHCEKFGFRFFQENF
How it was run: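 HEK-Nox5 cells at 5 × 10⁴ cells/well in OPTIMEM, 10 min at 37 °C in PBS with L-012, then stimulated with 1 µM PMA/0.1 µM ionomycin; luminescence over time; SOD 150 U/mL used to confirm superoxide specificity. IC50 by three-parameter fit, Hill slope 1, top/bottom fixed 100/0.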

[5] = biological target: T3, NADPH oxidase 1 (Homo sapiens, UniProt Q9Y5S8); experiment: Inhibition of full length human NOX1 transfected in COS 22 cells assessed as inhibition of constitutive ROS generation by chemiluminescence assay
T3 sequence (Q9Y5S8 whole entry): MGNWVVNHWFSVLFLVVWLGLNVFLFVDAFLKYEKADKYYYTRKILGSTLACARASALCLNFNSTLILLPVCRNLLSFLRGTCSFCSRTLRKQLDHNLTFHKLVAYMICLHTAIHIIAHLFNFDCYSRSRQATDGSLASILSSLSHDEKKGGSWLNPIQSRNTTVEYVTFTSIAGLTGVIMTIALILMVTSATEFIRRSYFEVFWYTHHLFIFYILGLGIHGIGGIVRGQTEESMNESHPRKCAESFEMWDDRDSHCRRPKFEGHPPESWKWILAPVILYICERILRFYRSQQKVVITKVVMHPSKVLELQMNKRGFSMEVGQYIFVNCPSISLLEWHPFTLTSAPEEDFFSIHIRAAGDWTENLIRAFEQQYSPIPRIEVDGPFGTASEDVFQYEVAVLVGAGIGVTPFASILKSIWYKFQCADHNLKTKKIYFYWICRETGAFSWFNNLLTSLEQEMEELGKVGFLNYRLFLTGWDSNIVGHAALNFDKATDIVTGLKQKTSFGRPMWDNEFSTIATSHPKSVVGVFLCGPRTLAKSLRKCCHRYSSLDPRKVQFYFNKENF

[6] = biological target: T4, NADPH oxidase 4 (Homo sapiens, UniProt Q9NPH5); experiment: Inhibition of full length human NOX4 transfected in COS 22 cells assessed as inhibition of ROS generation by measuring H2O2 production by fluorescence assay
T4 sequence (Q9NPH5 whole entry): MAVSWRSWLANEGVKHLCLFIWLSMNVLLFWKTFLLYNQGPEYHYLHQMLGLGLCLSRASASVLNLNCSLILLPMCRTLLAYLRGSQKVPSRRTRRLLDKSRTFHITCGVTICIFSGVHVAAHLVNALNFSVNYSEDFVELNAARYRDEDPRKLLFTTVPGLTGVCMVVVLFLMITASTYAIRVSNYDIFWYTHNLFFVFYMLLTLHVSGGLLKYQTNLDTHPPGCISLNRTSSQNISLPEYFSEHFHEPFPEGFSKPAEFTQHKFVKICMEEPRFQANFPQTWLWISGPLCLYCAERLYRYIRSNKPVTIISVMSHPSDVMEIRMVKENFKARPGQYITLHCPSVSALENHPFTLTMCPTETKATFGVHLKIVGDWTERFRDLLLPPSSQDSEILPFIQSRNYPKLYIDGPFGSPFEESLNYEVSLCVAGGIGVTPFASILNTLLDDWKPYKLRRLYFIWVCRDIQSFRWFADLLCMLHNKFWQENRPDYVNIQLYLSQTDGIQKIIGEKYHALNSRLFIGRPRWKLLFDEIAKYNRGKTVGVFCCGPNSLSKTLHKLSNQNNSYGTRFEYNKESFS

[7] = Cytotoxicity against african green monkey COS7 cells expressing human p22phox assessed as cell viability at 25 to 50 uM after 15 mins by luminogenic assay; format: cell-based; details: chlorocebus aethiops, cos-7, 0.25 h
How it was run: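 COS-22 cells plated at 2.5 x 10³ cells/well in OPTIMEM, exposed 15 min to compounds at various concentrations; dead-cell protease release read with luminogenic AAF peptide substrate, signal before and after digitonin used to derive % dead; reported as % live cells (100 − % dead) per well.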

Chain of Xanthine dehydrogenase/oxidase (P80457 whole entry): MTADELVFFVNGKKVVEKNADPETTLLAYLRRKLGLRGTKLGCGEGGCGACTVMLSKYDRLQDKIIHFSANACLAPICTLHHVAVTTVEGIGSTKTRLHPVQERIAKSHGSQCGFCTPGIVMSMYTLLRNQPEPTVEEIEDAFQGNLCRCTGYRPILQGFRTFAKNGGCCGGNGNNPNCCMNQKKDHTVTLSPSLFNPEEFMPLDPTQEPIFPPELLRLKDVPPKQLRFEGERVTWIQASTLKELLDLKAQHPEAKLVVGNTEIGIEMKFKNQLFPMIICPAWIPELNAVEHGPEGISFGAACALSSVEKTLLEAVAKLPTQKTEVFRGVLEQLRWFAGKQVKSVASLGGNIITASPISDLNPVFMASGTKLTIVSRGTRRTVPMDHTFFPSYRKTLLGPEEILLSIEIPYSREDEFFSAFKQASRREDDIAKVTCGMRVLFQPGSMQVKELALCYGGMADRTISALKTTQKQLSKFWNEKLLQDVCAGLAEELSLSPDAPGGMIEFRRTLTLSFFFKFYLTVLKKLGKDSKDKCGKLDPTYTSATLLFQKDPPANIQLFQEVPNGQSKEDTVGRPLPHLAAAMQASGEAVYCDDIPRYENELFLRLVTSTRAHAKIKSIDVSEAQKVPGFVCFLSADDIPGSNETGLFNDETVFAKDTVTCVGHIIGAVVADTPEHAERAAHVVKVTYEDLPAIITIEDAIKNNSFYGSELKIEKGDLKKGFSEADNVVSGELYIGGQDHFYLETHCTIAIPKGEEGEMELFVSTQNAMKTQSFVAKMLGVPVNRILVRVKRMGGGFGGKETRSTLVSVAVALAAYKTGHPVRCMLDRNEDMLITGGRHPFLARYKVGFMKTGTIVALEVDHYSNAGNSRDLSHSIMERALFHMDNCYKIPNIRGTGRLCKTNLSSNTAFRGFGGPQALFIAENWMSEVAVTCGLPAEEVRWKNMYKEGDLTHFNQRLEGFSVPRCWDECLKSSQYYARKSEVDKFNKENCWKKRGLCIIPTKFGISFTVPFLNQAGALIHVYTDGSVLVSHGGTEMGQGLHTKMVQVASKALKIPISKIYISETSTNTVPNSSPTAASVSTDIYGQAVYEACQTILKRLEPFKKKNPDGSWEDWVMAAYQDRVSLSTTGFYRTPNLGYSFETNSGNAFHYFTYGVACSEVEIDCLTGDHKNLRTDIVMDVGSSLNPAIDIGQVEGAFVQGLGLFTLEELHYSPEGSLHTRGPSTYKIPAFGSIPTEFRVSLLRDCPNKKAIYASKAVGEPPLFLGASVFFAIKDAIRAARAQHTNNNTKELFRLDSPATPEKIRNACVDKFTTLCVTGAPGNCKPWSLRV

SMILES | inhibition (INH) [1] | IC50 ([2]; read-out: IC50) | IC50 ([3]; read-out: IC50) | IC50 [4] | IC50 ([5]; cos 22) | IC50 ([6]; read-out: IC50) | Activity [7] | IC50 ([5]; read-out: IC50) | IC50 ([6]; cos 22) | IC50 ([2]; cos 22) | IC50 ([3]; cos 22)
[Cl-].c1ccc2c(c1)[I+]c1ccccc1-2 [DIPHENYLENEIODONIUM CHLORIDE] | Not Active |  |  |  |  |  |  |  |  |  | 
C=C(C)C[C@H]1[C@H]2c3c(Br)cccc3[C@H](CC2(C)C)N1S(C)(=O)=O (racemic) | Not Active | > 100 µM | 27 µM | > 100 µM | Not Active | > 100 µM |  |  |  |  | 
CC(C)C[C@@H]1N[C@H]2CC(C)(C)[C@@H]1c1c(Br)cccc12 (racemic) | Not Active | 31 µM | 78 µM | 18 µM |  | > 100 µM | Non-toxic | 32 µM |  |  | 
C=C(C)C[C@H]1[C@H]2c3ccccc3[C@H](CC2(C)C)N1Cc1cccc(F)c1 (racemic) | Not Active | 68 µM | 30 µM | 50 µM |  | > 100 µM |  | > 100 µM |  |  | 
C=C(C)C[C@H]1[C@H]2c3c(Br)cccc3[C@H](CC2(C)C)N1Cc1cccc(F)c1 (racemic) | Not Active | 68 µM | 51 µM | 79 µM |  | > 100 µM |  | > 100 µM |  |  | 
C=C(C)C[C@H]1[C@H]2c3c(-c4ccc(Cl)c(Cl)c4)cccc3[C@H](CC2(C)C)N1Cc1ccc2c(c1)OCO2 (racemic) | Not Active | > 100 µM | > 100 µM | > 100 µM |  |  |  | > 100 µM | Not Active |  | 
C=C(C)C[C@@H]1N[C@H]2CC(C)(C)[C@@H]1c1c(-c3cccnc3)cccc12 (racemic) | Not Active |  |  |  |  |  |  |  |  | Not Active | Not Active
C=C(C)C[C@H]1[C@H]2c3c(Br)cccc3[C@H](CC2(C)C)N1S(=O)(=O)c1ccc(F)cc1 (racemic) | Not Active | > 100 µM | > 100 µM | > 100 µM |  |  |  | > 100 µM | Not Active |  | 
C=C(C)C[C@H]1[C@H]2c3c(Br)cccc3[C@H](CC2(C)C)N1CCCCC (racemic) | Not Active | 20 µM | 20 µM | > 100 µM |  | > 100 µM |  | > 100 µM |  |  | 
C=C(C)C[C@H]1[C@H]2c3c(Br)cccc3[C@H](CC2(C)C)N1Cc1cccs1 (racemic) | Not Active | 38 µM | 32 µM | > 100 µM |  |  |  | > 100 µM | Not Active |  | 
C=C(C)C[C@H]1[C@H]2c3c(-c4ccc(Cl)c(Cl)c4)cccc3[C@H](CC2(C)C)N1CCCCC (racemic) | Not Active | > 100 µM | 79 µM | > 100 µM |  | > 100 µM |  | > 100 µM |  |  | 
C=C(C)C[C@H]1[C@H]2c3c(Br)cccc3[C@H](CC2(C)C)N1Cc1ccc2c(c1)OCO2 (racemic) | Not Active | 88 µM | 40 µM | > 100 µM |  | > 100 µM |  | > 100 µM |  |  | 
C=C(C)C[C@H]1[C@H]2c3c(Br)cccc3[C@H](CC2(C)C)N1Cc1ccnc2ccccc12 (racemic) | Not Active | > 100 µM | > 100 µM | > 100 µM |  |  |  | > 100 µM | Not Active |  | 
C=C(C)C[C@H]1[C@H]2c3c(Br)cccc3[C@H](CC2(C)C)N1Cc1cc(C)on1 (racemic) | Not Active | 48 µM | 12 µM | 31 µM |  | > 100 µM |  | > 100 µM |  |  | 
C=C(C)C[C@@H]1N[C@H]2CC(C)(C)[C@@H]1c1c(-c3ccc(Cl)c(Cl)c3)cccc12 (racemic) | Not Active | 9 µM | 64 µM | 14 µM |  | > 100 µM |  | > 100 µM |  |  | 
C=C(C)C[C@H]1[C@H]2c3c(Br)cccc3[C@H](CC2(C)C)N1Cc1c[nH]c2ccccc12 (racemic) | Not Active | > 100 µM | > 100 µM | > 100 µM |  |  |  | > 100 µM | Not Active |  | 
C=C(C)C[C@@H]1N[C@H]2CC(C)(C)[C@@H]1c1ccccc12 (racemic) | Not Active | > 100 µM | > 100 µM | > 100 µM |  |  |  | > 100 µM | Not Active |  | 

Source: ChEMBL document CHEMBL3390837, “Bridged tetrahydroisoquinolines as selective NADPH oxidase 2 (Nox2) inhibitors” (Medchemcomm, 2013)
